Reference: ChEMBL document CHEMBL3779808, “Design, synthesis and biological evaluation of 5-amino-4-(1H-benzoimidazol-2-yl)-phenyl-1,2-dihydro-pyrrol-3-ones as inhibitors of protein kinase FGFR1” (Bioorg Med Chem, 2016)

What was measured:
[1] = target: T1, Fibroblast growth factor receptor 1 (Homo sapiens, UniProt P11362); assay: Inhibition of N-terminal GST-tagged recombinant human FGFR1 (456 to 765 residues) expressed in baculovirus infected insect Sf21 cells after 25 mins using KKKSPGEYVNIEFG peptide substrate by scintillation counting analysis
Target sequence in this assay (P11362 whole entry, the tested form may be a part): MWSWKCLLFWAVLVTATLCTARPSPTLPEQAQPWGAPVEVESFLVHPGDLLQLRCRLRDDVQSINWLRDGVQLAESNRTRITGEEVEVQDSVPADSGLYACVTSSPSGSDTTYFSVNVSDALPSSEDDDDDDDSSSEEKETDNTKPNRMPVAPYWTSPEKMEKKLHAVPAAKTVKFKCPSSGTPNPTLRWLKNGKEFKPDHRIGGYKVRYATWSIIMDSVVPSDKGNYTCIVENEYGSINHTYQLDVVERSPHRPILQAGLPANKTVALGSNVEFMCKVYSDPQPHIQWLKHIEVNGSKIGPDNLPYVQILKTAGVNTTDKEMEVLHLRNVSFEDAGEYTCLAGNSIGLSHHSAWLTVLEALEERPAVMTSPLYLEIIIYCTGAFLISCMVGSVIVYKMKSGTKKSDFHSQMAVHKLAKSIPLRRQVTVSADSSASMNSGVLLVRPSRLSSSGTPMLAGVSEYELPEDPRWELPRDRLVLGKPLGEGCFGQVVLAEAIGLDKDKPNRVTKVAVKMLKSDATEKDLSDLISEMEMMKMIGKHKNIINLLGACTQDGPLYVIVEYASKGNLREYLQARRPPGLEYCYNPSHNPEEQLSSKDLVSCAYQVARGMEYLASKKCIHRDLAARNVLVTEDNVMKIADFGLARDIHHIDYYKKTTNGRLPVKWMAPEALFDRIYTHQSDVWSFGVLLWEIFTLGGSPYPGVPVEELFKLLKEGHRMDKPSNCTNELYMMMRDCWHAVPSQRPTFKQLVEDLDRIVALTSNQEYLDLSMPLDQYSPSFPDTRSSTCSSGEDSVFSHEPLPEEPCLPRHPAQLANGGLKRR

[2] = Cytotoxicity against human KG1 cells assessed as cell viability after 72 hrs by MTT assay; conditions: KG-1, 72 h
HEK293 = assay: Cytotoxicity against HEK293 cells assessed as cell viability after 72 hrs by MTT assay; conditions: Homo sapiens, HEK293, 72 h
[3] = target: T1, Fibroblast growth factor receptor 1; assay: Inhibition of N-terminal GST-tagged recombinant human FGFR1 (456 to 765 residues) expressed in baculovirus infected insect Sf21 cells assessed as residual activity at 10 uM
Method in brief: (§1)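 This is a seven-kinase selectivity panel run according to the enzyme supplier's (Millipore) protocols. The reaction mixture contained 100 µM ATP. Activity is reported as residual activity.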
Target sequence in this assay (P11362 22-822 limits assumed): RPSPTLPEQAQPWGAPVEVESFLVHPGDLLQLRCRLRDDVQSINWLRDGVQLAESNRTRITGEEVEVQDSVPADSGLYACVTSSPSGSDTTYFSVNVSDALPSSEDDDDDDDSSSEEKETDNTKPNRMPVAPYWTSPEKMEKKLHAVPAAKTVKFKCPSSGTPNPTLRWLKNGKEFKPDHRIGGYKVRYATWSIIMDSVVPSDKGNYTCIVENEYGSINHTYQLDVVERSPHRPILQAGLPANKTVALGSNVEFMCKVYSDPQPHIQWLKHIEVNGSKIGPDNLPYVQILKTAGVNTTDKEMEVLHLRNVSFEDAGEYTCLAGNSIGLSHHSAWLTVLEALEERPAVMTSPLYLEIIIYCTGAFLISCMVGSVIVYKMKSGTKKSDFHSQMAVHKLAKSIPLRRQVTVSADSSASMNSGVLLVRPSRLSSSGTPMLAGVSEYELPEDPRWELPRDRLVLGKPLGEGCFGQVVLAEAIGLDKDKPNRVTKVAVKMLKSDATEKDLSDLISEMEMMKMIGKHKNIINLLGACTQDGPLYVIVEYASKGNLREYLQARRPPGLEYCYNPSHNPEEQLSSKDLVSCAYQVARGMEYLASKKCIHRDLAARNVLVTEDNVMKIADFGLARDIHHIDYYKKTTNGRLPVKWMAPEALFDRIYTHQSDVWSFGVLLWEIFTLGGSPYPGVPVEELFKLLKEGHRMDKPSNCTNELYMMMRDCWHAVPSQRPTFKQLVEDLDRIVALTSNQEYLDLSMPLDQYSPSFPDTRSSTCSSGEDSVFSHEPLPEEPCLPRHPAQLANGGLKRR

[4] = target: Angiopoietin-1 receptor (Homo sapiens) (UniProt Q02763); assay: Inhibition of N-terminal His6-tagged recombinant human Tie2 residues 771-end expressed in baculovirus infected insect Sf21 cells assessed as residual activity at 10 uM; method in brief: as §1
[5] = target: Hepatocyte growth factor receptor (Homo sapiens) (UniProt P08581); assay: Inhibition of N-terminal His6-tagged recombinant human c-Met residues 974-end expressed in baculovirus infected insect Sf21 cells assessed as residual activity at 10 uM; method in brief: as §1
[6] = target: T2, Aurora kinase A (Homo sapiens) (UniProt O14965); assay: Inhibition of N-terminal His6-tagged recombinant full length human Aurora A expressed in Sf21 cells assessed as residual activity at 10 uM; method in brief: as §1
T2 sequence (whole entry): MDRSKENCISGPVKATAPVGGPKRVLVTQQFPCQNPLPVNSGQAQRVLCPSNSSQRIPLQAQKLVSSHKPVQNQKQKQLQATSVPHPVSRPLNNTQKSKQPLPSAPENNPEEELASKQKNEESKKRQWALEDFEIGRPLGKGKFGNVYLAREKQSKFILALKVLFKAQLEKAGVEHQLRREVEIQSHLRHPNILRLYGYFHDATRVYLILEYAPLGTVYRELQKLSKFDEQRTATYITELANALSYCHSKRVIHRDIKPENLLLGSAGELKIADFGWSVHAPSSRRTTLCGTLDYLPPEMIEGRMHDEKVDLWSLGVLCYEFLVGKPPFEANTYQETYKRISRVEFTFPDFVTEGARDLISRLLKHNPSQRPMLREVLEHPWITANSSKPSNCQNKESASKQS

[7] = target: Mitogen-activated protein kinase 10 (Homo sapiens) (UniProt P53779); assay: Inhibition of N-terminal His6 tagged recombinant full length human JNK3 expressed in Sf21 cells assessed as residual activity at 10 uM; method in brief: as §1
[8] = target: Casein kinase 2 (Homo sapiens) (UniProt P67870+P68400+P19784+Q8NEV1); assay: Inhibition of recombinant full length human Casein Kinase 2 expressed in insect Sf21 cells assessed as residual activity at 10 uM; method in brief: as §1
[9] = target: T3, Mitogen-activated protein kinase kinase kinase 5 (Homo sapiens) (UniProt Q99683); assay: Inhibition of N-terminal GST/C-terminal His6-tagged recombinant human ASK1 (649 to 946 amino acids) expressed in Escherichia coli assessed as residual activity at 10 uM; method in brief: as §1
T3 sequence (whole entry): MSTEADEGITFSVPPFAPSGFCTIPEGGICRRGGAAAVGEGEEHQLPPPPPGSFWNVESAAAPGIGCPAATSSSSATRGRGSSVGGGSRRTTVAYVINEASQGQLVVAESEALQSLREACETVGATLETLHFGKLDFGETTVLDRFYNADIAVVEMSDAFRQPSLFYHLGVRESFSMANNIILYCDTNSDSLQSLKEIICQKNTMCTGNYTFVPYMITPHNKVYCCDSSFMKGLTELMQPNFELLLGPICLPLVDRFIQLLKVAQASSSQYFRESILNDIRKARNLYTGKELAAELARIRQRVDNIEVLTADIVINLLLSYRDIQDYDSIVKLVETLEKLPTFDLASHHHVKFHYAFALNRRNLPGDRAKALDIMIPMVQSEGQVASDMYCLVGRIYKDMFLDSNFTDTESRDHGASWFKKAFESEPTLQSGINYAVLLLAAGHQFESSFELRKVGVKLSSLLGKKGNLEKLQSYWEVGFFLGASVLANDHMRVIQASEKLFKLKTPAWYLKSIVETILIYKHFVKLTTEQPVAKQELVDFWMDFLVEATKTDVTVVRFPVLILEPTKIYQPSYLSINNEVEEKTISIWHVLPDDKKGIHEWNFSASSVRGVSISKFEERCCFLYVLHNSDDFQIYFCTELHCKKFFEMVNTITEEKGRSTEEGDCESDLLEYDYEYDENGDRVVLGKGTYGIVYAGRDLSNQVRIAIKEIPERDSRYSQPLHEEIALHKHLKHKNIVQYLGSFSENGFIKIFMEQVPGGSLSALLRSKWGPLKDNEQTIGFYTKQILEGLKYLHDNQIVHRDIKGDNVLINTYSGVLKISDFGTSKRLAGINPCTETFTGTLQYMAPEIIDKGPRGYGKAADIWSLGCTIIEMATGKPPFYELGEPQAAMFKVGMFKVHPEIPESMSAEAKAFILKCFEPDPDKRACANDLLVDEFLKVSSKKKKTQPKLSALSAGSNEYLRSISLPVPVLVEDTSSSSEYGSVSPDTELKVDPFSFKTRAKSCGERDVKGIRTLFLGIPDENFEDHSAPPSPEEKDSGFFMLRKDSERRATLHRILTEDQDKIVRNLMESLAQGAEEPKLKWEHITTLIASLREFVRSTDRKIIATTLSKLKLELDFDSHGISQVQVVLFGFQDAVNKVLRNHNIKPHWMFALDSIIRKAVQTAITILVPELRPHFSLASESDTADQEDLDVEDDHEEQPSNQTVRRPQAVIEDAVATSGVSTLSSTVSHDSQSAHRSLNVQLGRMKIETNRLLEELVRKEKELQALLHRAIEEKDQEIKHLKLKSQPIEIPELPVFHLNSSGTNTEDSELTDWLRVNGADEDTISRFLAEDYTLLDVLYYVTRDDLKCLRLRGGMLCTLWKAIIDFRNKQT

Chain of Hepatocyte growth factor receptor (Homo sapiens) (P08581 whole entry, the tested form may be a part): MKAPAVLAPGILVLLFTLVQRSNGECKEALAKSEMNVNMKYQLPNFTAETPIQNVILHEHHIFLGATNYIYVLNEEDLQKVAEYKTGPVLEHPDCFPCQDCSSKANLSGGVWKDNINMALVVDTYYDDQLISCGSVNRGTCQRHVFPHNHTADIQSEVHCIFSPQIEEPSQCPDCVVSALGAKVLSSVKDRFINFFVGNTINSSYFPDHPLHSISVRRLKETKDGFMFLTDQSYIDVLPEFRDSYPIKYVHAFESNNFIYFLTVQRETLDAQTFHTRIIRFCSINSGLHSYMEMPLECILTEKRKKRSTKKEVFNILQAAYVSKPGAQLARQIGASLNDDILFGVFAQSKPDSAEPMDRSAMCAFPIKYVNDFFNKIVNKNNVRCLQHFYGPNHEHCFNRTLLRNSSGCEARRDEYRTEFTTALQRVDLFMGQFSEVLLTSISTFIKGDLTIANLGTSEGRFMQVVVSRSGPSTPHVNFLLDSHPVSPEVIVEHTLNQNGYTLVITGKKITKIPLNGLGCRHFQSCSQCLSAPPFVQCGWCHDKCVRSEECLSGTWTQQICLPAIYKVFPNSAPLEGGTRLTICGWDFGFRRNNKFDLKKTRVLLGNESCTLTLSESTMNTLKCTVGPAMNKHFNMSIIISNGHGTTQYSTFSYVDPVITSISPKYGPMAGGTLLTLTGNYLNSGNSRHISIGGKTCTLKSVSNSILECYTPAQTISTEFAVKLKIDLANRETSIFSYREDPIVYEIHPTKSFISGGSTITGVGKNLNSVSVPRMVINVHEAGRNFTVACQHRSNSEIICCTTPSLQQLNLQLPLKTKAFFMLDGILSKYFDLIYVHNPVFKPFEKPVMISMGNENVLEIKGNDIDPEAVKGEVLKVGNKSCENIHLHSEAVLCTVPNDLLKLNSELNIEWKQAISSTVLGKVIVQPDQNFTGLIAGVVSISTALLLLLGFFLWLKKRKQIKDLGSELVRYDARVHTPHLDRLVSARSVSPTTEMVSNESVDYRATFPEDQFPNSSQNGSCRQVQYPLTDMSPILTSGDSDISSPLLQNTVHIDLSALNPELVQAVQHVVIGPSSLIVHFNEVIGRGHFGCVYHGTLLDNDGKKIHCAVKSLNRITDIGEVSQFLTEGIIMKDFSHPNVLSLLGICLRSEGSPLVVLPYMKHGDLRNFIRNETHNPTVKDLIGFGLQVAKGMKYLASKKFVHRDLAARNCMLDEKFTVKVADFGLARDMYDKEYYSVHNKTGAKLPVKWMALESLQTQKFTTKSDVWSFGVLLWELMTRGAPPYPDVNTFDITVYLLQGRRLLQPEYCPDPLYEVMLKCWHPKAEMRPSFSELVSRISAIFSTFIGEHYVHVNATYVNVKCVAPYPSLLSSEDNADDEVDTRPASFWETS
Chain of Mitogen-activated protein kinase 10 (Homo sapiens) (P53779 whole entry): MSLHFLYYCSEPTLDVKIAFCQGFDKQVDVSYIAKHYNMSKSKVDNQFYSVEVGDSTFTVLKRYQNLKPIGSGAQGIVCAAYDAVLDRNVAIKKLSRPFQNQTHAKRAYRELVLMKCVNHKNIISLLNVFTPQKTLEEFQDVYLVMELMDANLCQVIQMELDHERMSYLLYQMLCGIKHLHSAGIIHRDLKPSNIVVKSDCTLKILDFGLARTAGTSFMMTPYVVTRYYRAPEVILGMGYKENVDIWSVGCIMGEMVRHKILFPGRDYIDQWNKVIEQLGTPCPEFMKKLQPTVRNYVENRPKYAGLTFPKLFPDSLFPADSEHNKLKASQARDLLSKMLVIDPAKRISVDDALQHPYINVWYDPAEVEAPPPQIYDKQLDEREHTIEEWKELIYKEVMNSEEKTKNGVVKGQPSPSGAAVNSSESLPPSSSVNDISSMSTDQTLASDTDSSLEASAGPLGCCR
Chain of Angiopoietin-1 receptor (Homo sapiens) (Q02763 whole entry, the tested form may be a part): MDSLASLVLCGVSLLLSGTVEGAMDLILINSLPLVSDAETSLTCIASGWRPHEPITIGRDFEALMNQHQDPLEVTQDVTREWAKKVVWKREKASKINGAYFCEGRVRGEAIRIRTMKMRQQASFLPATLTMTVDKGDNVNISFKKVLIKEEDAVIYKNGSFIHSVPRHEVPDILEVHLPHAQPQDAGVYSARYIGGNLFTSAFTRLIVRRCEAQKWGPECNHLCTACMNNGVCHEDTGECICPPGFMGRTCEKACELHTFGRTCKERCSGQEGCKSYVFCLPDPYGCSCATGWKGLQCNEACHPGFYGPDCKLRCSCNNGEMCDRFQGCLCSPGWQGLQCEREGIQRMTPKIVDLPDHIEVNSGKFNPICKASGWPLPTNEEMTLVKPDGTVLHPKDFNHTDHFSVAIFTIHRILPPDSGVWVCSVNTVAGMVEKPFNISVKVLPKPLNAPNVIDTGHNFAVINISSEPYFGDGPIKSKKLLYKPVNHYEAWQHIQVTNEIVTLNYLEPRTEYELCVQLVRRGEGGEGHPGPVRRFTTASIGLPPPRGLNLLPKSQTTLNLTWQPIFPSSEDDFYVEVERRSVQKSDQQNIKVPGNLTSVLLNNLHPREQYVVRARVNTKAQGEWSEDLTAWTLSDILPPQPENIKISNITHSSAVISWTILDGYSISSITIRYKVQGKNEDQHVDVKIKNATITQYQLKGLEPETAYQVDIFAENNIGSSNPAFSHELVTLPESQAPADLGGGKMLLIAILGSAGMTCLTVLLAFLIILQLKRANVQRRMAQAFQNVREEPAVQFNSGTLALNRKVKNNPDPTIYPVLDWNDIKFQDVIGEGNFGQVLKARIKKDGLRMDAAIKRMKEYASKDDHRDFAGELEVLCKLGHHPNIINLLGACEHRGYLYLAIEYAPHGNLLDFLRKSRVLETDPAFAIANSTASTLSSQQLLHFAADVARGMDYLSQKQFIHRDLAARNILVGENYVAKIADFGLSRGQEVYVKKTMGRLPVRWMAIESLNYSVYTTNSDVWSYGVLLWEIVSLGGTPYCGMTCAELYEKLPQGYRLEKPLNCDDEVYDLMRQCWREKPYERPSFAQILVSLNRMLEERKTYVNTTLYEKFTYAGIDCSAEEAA

NC1=C(c2nc3ccccc3[nH]2)C(=O)CN1c1ccccc1
IC50 [1]: > 30 µM

NC1=C(c2nc3ccccc3[nH]2)C(=O)CN1c1ccccc1F
IC50 [1]: > 30 µM

NC1=C(c2nc3ccccc3[nH]2)C(=O)CN1c1cccc(O)c1
IC50 [1]: 0.32 µM
IC50 [2]: 9.3 µM
IC50 (HEK293): > 50 µM
Activity [3]: 2.1%
Activity [4]: 84.7%
Activity [5]: 128%
Activity [6]: 85.8%
Activity [7]: 118%
Activity [8]: 81.4%
Activity [9]: 95.7%

NC1=C(c2nc3ccccc3[nH]2)C(=O)CN1c1ccc(F)cc1
IC50 [1]: 27 µM

COc1ccc(Cl)cc1N1CC(=O)C(c2nc3ccccc3[nH]2)=C1N
IC50 [2]: > 50 µM
IC50 (HEK293): > 50 µM

Cc1ccc2nc(C3=C(N)N(c4cccc(O)c4)CC3=O)[nH]c2c1
IC50 [1]: 0.63 µM
IC50 [2]: 5.6 µM
IC50 (HEK293): > 50 µM
Activity [3]: 5%
Activity [4]: 92.7%
Activity [5]: 92.5%
Activity [6]: 75.8%
Activity [7]: 101%
Activity [8]: 77.3%
Activity [9]: 91.6%

Cc1ccc(N2CC(=O)C(c3nc4ccccc4[nH]3)=C2N)cc1
IC50 [1]: > 30 µM

Cc1cccc(N2CC(=O)C(c3nc4ccccc4[nH]3)=C2N)c1
IC50 [1]: > 30 µM

NC1=C(c2nc3ccccc3[nH]2)C(=O)CN1c1ccccc1Cl
IC50 [1]: > 30 µM

CCOc1ccccc1N1CC(=O)C(c2nc3ccccc3[nH]2)=C1N
IC50 [1]: > 30 µM

COc1ccc(N2CC(=O)C(c3nc4ccccc4[nH]3)=C2N)c(OC)c1
IC50 [1]: > 30 µM
